Data reported in ChEMBL document CHEMBL4732057, “Design, synthesis and biological evaluation of second-generation benzoylpiperidine derivatives as reversible monoacylglycerol lipase (MAGL) inhibitors” (Eur J Med Chem, 2021).

How the values were obtained:
Monoglyceride lipase = molecular target: T1, Monoglyceride lipase (Homo sapiens, UniProt Q99685); assay: Inhibition of human recombinant MAGL using 4-nitrophenylacetate as substrate incubated for 30 mins by microplate reader assay
T1 sequence (Q99685 whole entry): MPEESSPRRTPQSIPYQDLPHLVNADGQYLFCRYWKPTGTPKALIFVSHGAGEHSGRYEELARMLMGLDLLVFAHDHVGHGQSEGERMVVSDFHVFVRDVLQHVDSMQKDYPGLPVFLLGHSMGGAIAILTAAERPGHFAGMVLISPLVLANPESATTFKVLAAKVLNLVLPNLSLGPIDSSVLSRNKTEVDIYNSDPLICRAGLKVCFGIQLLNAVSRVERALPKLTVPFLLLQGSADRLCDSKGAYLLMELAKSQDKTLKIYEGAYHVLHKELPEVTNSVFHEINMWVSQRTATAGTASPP
Outline: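 Human recombinant MAGL, 11 ng/well, in 10 mM Tris pH 7.2 with 1 mM EDTA and 0.1 mg/mL BSA, at room temperature. 4-NPA 133.3 µM stock added; enzyme added last. Absorbance at 405 nm after 30 min, minus a no-enzyme blank for each concentration. Sigmoidal fit; duplicates of three independent experiments.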

[1] = Antiproliferative activity against human PDAC-3 cells assessed as inhibition of cell growth incubated for 72 hrs by SRB assay; type: functional, cell-based; settings: PDAC-3, 72 h
Outline: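 Primary patient-derived PDAC-3 cells, cultured under 20 passages in RPMI-1640 with 10% NBCS. Compounds dissolved in DMSO and tested at 8 concentrations, 156.25 to 20 000 nM. Growth read by sulforhodamine-B assay.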

SK-OV-3 = assay: Antiproliferative activity against human SKOV3 cells as reduction in cell growth measured after 96 hrs by Celltiter-glo luminescent assay; type: functional, cell-based; settings: SK-OV-3, 96 h
Outline: (§1)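 Cell lines kept at 37 °C, 5% CO2; 5 × 10^2 cells per well, compound added the day after seeding at 200 to 0.02 µM. Viability read after 96 h by CellTiter-Glo luminescence. IC50 from logistic dose-response curves, in triplicate; error bars are SD.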

OVCAR-3 = assay: Antiproliferative activity against human OVCAR3 cells as reduction in cell growth measured after 96 hrs by Celltiter-glo luminescent assay; type: functional, cell-based; settings: OVCAR-3, 96 h; outline: as §1
MDA-MB-231 = assay: Antiproliferative activity against human MDA-MB-231 cells as reduction in cell growth measured after 96 hrs by Celltiter-glo luminescent assay; type: functional, cell-based; settings: MDA-MB-231, 96 h; outline: as §1
Caov-3 cell line = assay: Antiproliferative activity against human CAOV3 cells as reduction in cell growth measured after 96 hrs by Celltiter-glo luminescent assay; type: functional, cell-based; settings: Caov-3, 96 h; outline: as §1
HCT-116 = assay: Antiproliferative activity against human HCT116 cells as reduction in cell growth measured after 96 hrs by Celltiter-glo luminescent assay; type: functional, cell-based; settings: HCT-116, 96 h; outline: as §1
[2] = Cytotoxicity against cancer-derived human organoids in HGSOC patient assessed as reduction in cell viability up to 100 uM measured after 96 hrs by Celltiter-glo luminescent assay; type: functional, Neoplasm; settings: dose microM <=100
Outline: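 Organoids from three HGSOC patients. Tissue digested with 2 mg/mL collagenase for 30 min, embedded in BME matrix and cultured. Treated at 100 µM, with carboplatin as positive control. Viability read by CellTiter-Glo luminescence.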

IC50 (Monoglyceride lipase) | Compound | further results
4300 nM | O=C(c1ccc([S+]([O-])c2ccccc2)cc1)C1CCN(C(=O)c2cccc(O)c2)CC1 (stereo not given) | 
3400 nM | O=C(c1ccc(S(=O)(=O)c2ccccc2)cc1)C1CCN(C(=O)c2cccc(O)c2)CC1 | 
1000 nM | O=C(c1ccc(-c2cn(-c3ccccc3)nn2)cc1)C1CCN(C(=O)c2cccc(O)c2)CC1 | 
2300 nM | Cc1ccc(O)cc1C(=O)N1CCC(C(=O)c2ccc(C(C)C)cc2)CC1 | 
> 10000 nM | CC(C)c1ccc(C(=O)C2CCN(C(=O)c3cc(O)ccc3N)CC2)cc1 | 
130 nM | COc1nn(-c2ccc(NC(=O)OCc3ccccc3)c(C)c2)c(=O)o1 | IC50 (SK-OV-3): 33000 nM; IC50 (OVCAR-3): 53000 nM; IC50 (MDA-MB-231): 83000 nM; IC50 (Caov-3 cell line): 95000 nM; IC50 (HCT-116): 38000 nM; inhibition (INH) [2]: 50%
81 nM | CC(C)c1ccc(C(=O)C2CCN(C(=O)c3cc(O)ccc3F)CC2)cc1 | 
142 nM | CC(C)c1ccc(C(=O)C2CCN(C(=O)c3cccc(O)c3)CC2)cc1 | 
278 nM | O=C(c1ccc(Oc2ccccc2)cc1)C1CCN(C(=O)c2cccc(O)c2)CC1 | 
78 nM | O=C(c1ccc(Cc2ccccc2)cc1)C1CCN(C(=O)c2cccc(O)c2)CC1 | 
> 10000 nM | CC(C)c1ccc(C(=O)C2CCN(C(=O)c3cccc(O)n3)CC2)cc1 | 
8200 nM | CC(C)c1ccc(C(=O)C2CCN(C(=O)c3cc(O)ccc3C(F)(F)F)CC2)cc1 | 
> 10000 nM | CC(C)c1ccc(C(=O)C2CCN(C(=O)c3ccnc(O)c3)CC2)cc1 | 
129 nM | O=C(c1ccc(C2CCCCC2)cc1)C1CCN(C(=O)c2cccc(O)c2)CC1 | 

Further lines, the compound ahead of its results:

Compound | IC50 (Monoglyceride lipase) | further results
O=C(c1ccc(C2CC2)cc1)C1CCN(C(=O)c2cccc(O)c2)CC1 | 368 nM | 
O=C(c1ccc(Nc2ccccc2)cc1)C1CCN(C(=O)c2cccc(O)c2)CC1 | 758 nM | 
CC(C)c1ccc(C(=O)C2CCN(C(=O)c3cc(O)ccc3[N+](=O)[O-])CC2)cc1 | 4500 nM | 
Nc1ccn([C@@H]2O[C@H](CO)[C@@H](O)C2(F)F)c(=O)n1 [GEMCITABINE] |  | IC50 [1]: 5.54 nM
O=C(c1ccc(-c2cn(Cc3ccccc3)nn2)cc1)C1CCN(C(=O)c2cccc(O)c2)CC1 | 4400 nM | 
CC(C)c1ccc(C(=O)C2CCN(C(=O)c3cc(O)c(F)cc3F)CC2)cc1 | 31 nM | 
CC(C)c1ccc(C(=O)C2CCN(C(=O)c3cc(O)ccn3)CC2)cc1 | > 10000 nM | 
CC(C)c1ccc(C(=O)C2CCN(C(=O)c3cncc(O)c3)CC2)cc1 | 2000 nM | 
O=C(c1ccc(Sc2ccccc2)cc1)C1CCN(C(=O)c2cccc(O)c2)CC1 | 74 nM | 
O=C(c1ccc(-c2cn(CCCc3ccccc3)nn2)cc1)C1CCN(C(=O)c2cccc(O)c2)CC1 | 3300 nM | 
